From ChEMBL document CHEMBL1127424, “7-azetidinylquinolones as antibacterial agents. 2. Synthesis and biological activity of 7-(2,3-disubstituted-1-azetidinyl)-4-oxoquinoline- and -1,8-naphthyridine-3-carboxylic acids. Properties and structure-activity relationships of quinolones with an azetidine moiety” (J Med Chem, 1994)
Converted amounts (≈) assume the structure as drawn. Values belong to the molecule of their own block, whether it stands above or below them.

How the values were obtained:
[1] = HPLC capacity factor (k'); assay type: ADME
In short: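 Ion-pair reversed-phase HPLC on ODS-2 (10 μm) at 45 °C. Mobile phase: 10 mM sodium heptanesulfonate plus 50 mM KH2PO4 (pH 3.5)–methanol 45:55, 1 mL/min. Samples at 100 μg/mL in DMF, injected in duplicate, UV 280 nm. k' = (tR − t0)/t0.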

Staphylococcus aureus = test: In vitro minimum inhibitory concentration for Staphylococcus aureus ATCC 25178; assay type: functional
In short: (§1)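 Serial 2-fold agar dilution in Mueller Hinton medium, run alongside a reference quinolone. Inoculum adjusted to 10⁸ cfu/mL; compound range 0.007–16 μg/mL.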

Bacillus cereus = test: In vitro minimum inhibitory concentration for Bacillus cereus ATCC 11778; assay type: functional; in short: as §1
Proteus vulgaris = test: In vitro minimum inhibitory concentration for Proteus vulgaris ATCC 8427; assay type: functional; in short: as §1
Pseudomonas aeruginosa = test: In vitro minimum inhibitory concentration for Pseudomonas aeruginosa ATCC 10145; assay type: functional; in short: as §1
Enterococcus faecalis = test: In vitro minimum inhibitory concentration for Streptococcus faecalis ATCC 10541; assay type: functional; in short: as §1
[2] = test system: Staphylococcus epidermidis; test: In vitro minimum inhibitory concentration for Staphylococcus epidermidis ATCC 155-1; assay type: functional; in short: as §1
Escherichia coli = test: In vitro minimum inhibitory concentration for Escherichia coli ATCC 10799; assay type: functional; in short: as §1
Klebsiella pneumoniae = test: In vitro minimum inhibitory concentration to inhibit Klebsiella pneumoniae ATCC 10031; assay type: functional; in short: as §1
Enterobacter cloacae = test: In vitro minimum inhibitory concentration for Enterobacter cloacae ATCC 23355; assay type: functional
Morganella morganii = test: In vitro minimum inhibitory concentration for Morganella morganii ATCC 8019; assay type: functional; in short: as §1
Bacillus subtilis = test: In vitro minimum inhibitory concentration for Bacillus subtilis ATCC 6633; assay type: functional; in short: as §1

Compound: NC1CN(c2c(F)cc3c(=O)c(C(=O)O)cn(-c4ccc(F)cc4F)c3c2Cl)C1
- Log k' [1]: 0.128

Compound: C[C@H]1[C@@H](O)CN1c1c(F)cc2c(=O)c(C(=O)O)cn(C3CC3)c2c1F
- MIC (Staphylococcus aureus): 0.25 µg/mL (≈ 0.714 µM)
- MIC (Bacillus cereus): 0.25 µg/mL (≈ 0.714 µM)
- MIC (Proteus vulgaris): 0.25 µg/mL (≈ 0.714 µM)
- MIC (Pseudomonas aeruginosa): 8 µg/mL (≈ 22.8 µM)
- MIC (Enterococcus faecalis): 2 µg/mL (≈ 5.71 µM)
- MIC [2]: 0.25 µg/mL (≈ 0.714 µM)
- MIC (Escherichia coli): 0.5 µg/mL (≈ 1.43 µM)
- MIC (Klebsiella pneumoniae): 0.015 µg/mL (≈ 0.0428 µM)
- MIC (Enterobacter cloacae): 0.25 µg/mL (≈ 0.714 µM)
- Log k' [1]: 0.462
- MIC (Morganella morganii): 0.5 µg/mL (≈ 1.43 µM)
- MIC (Bacillus subtilis): 0.015 µg/mL (≈ 0.0428 µM)

Compound: CC1(N)CN(c2c(F)cc3c(=O)c(C(=O)O)cn(-c4ccc(F)cc4)c3c2Cl)C1
- Log k' [1]: 0.2546

Compound: NC1CN(c2nc3c(cc2F)c(=O)c(C(=O)O)cn3-c2ccc(F)cc2F)C1
- Log k' [1]: 0.0063

Compound: CC1(N)CN(c2c(F)cc3c(=O)c(C(=O)O)cn(-c4ccc(F)cc4F)c3c2F)C1
- Log k' [1]: 0.238

Compound: C[C@H]1[C@H](N)CN1c1c(F)cc2c(=O)c(C(=O)O)cn(CCF)c2c1F
- MIC (Staphylococcus aureus): 0.5 µg/mL (≈ 1.41 µM)
- MIC (Bacillus cereus): 0.5 µg/mL (≈ 1.41 µM)
- MIC (Proteus vulgaris): 0.5 µg/mL (≈ 1.41 µM)
- MIC (Pseudomonas aeruginosa): 1 µg/mL (≈ 2.81 µM)
- MIC (Enterococcus faecalis): 2 µg/mL (≈ 5.63 µM)
- MIC [2]: 0.5 µg/mL (≈ 1.41 µM)
- MIC (Escherichia coli): 0.12 µg/mL (≈ 0.338 µM)
- MIC (Klebsiella pneumoniae): 0.03 µg/mL (≈ 0.0844 µM)
- MIC (Enterobacter cloacae): 0.12 µg/mL (≈ 0.338 µM)
- Log k' [1]: -0.1024
- MIC (Morganella morganii): 0.06 µg/mL (≈ 0.169 µM)
- MIC (Bacillus subtilis): 0.12 µg/mL (≈ 0.338 µM)

Compound: C[C@H]1[C@H](N)CN1c1c(F)cc2c(=O)c(C(=O)O)cn(CCF)c2c1Cl
- MIC (Staphylococcus aureus): 0.12 µg/mL (≈ 0.323 µM)
- MIC (Bacillus cereus): 0.25 µg/mL (≈ 0.672 µM)
- MIC (Proteus vulgaris): 0.25 µg/mL (≈ 0.672 µM)
- MIC (Pseudomonas aeruginosa): 1 µg/mL (≈ 2.69 µM)
- MIC (Enterococcus faecalis): 0.5 µg/mL (≈ 1.34 µM)
- MIC [2]: 0.12 µg/mL (≈ 0.323 µM)
- MIC (Escherichia coli): 0.03 µg/mL (≈ 0.0807 µM)
- MIC (Klebsiella pneumoniae): 0.03 µg/mL (≈ 0.0807 µM)
- MIC (Enterobacter cloacae): 0.03 µg/mL (≈ 0.0807 µM)
- Log k' [1]: 0.0166
- MIC (Morganella morganii): 0.03 µg/mL (≈ 0.0807 µM)
- MIC (Bacillus subtilis): 0.06 µg/mL (≈ 0.161 µM)

Compound: CCn1cc(C(=O)O)c(=O)c2c(N)c(F)c(N3CC(N)C3)c(F)c21
- Log k' [1]: -0.1033

Compound: CCn1cc(C(=O)O)c(=O)c2cc(F)c(N3C[C@@H](N)[C@@H]3C)nc21
- MIC (Staphylococcus aureus): 0.5 µg/mL (≈ 1.56 µM)
- MIC (Bacillus cereus): 0.5 µg/mL (≈ 1.56 µM)
- MIC (Proteus vulgaris): 0.5 µg/mL (≈ 1.56 µM)
- MIC (Pseudomonas aeruginosa): 2 µg/mL (≈ 6.24 µM)
- MIC (Enterococcus faecalis): 2 µg/mL (≈ 6.24 µM)
- MIC [2]: 0.5 µg/mL (≈ 1.56 µM)
- MIC (Escherichia coli): 0.25 µg/mL (≈ 0.78 µM)
- MIC (Klebsiella pneumoniae): 0.12 µg/mL (≈ 0.375 µM)
- MIC (Enterobacter cloacae): 0.12 µg/mL (≈ 0.375 µM)
- Log k' [1]: -0.1061
- MIC (Morganella morganii): 0.25 µg/mL (≈ 0.78 µM)
- MIC (Bacillus subtilis): 0.12 µg/mL (≈ 0.375 µM)

Compound: CNC1(C)CN(c2nc3c(cc2F)c(=O)c(C(=O)O)cn3C(C)(C)C)C1
- Log k' [1]: 0.2107

Compound: CC1(N)CN(c2c(F)cc3c(=O)c(C(=O)O)cn(-c4ccc(F)cc4)c3c2F)C1
- Log k' [1]: 0.1106

Compound: CCn1cc(C(=O)O)c(=O)c2cc(F)c(N3CC(C)(N)C3)c(Cl)c21
- Log k' [1]: 0.121

Compound: Nc1c(F)c(N2CC(O)C2)c(F)c2c1c(=O)c(C(=O)O)cn2C1CC1
- Log k' [1]: 0.3487

Compound: C[C@H]1[C@H](N)CN1c1cc2c(cc1F)c(=O)c(C(=O)O)cn2C(C)(C)C
- MIC (Staphylococcus aureus): 0.25 µg/mL (≈ 0.72 µM)
- MIC (Bacillus cereus): 0.25 µg/mL (≈ 0.72 µM)
- MIC (Proteus vulgaris): 0.25 µg/mL (≈ 0.72 µM)
- MIC (Pseudomonas aeruginosa): 2 µg/mL (≈ 5.76 µM)
- MIC (Enterococcus faecalis): 0.5 µg/mL (≈ 1.44 µM)
- MIC [2]: 0.25 µg/mL (≈ 0.72 µM)
- MIC (Escherichia coli): 0.25 µg/mL (≈ 0.72 µM)
- MIC (Klebsiella pneumoniae): 0.015 µg/mL (≈ 0.0432 µM)
- MIC (Enterobacter cloacae): 0.12 µg/mL (≈ 0.345 µM)
- Log k' [1]: 0.1399
- MIC (Morganella morganii): 0.25 µg/mL (≈ 0.72 µM)
- MIC (Bacillus subtilis): 0.06 µg/mL (≈ 0.173 µM)

The next lines start with the values.

- Log k' [1]: -0.106
Compound: CCNCC1CN(c2cc3c(cc2F)c(=O)c(C(=O)O)cn3C2CC2)C1

- Log k' [1]: 0.5451
Compound: CC1(O)CN(c2c(F)cc3c(=O)c(C(=O)O)cn(C4CC4)c3c2F)C1

- Log k' [1]: 0.0969
Compound: CC1(N)CN(c2cc3c(cc2F)c(=O)c(C(=O)O)cn3-c2ccc(F)cc2F)C1

- MIC (Staphylococcus aureus): 0.12 µg/mL (≈ 0.361 µM)
- MIC (Bacillus cereus): 0.06 µg/mL (≈ 0.181 µM)
- MIC (Proteus vulgaris): 0.06 µg/mL (≈ 0.181 µM)
- MIC (Pseudomonas aeruginosa): 2 µg/mL (≈ 6.02 µM)
- MIC (Enterococcus faecalis): 2 µg/mL (≈ 6.02 µM)
- MIC [2]: 0.06 µg/mL (≈ 0.181 µM)
- MIC (Escherichia coli): 0.25 µg/mL (≈ 0.752 µM)
- MIC (Klebsiella pneumoniae): 0.015 µg/mL (≈ 0.0451 µM)
- MIC (Enterobacter cloacae): 0.12 µg/mL (≈ 0.361 µM)
- Log k' [1]: 0.407
- MIC (Morganella morganii): 0.25 µg/mL (≈ 0.752 µM)
- MIC (Bacillus subtilis): 0.015 µg/mL (≈ 0.0451 µM)
Compound: C[C@@H]1[C@@H](O)CN1c1cc2c(cc1F)c(=O)c(C(=O)O)cn2C1CC1

- Log k' [1]: 0.6222
Compound: CCC1(O)CN(c2cc3c(cc2F)c(=O)c(C(=O)O)cn3C2CC2)C1

- Log k' [1]: 0.3264
Compound: O=C(O)c1cn(C2CC2)c2c(F)c(N3CC(O)C3)c(F)cc2c1=O

- Log k' [1]: -0.0782
Compound: CC1(CN)CN(c2cc3c(cc2F)c(=O)c(C(=O)O)cn3C2CC2)C1

- Log k' [1]: 0.1906
Compound: O=C(O)c1cn(C2CC2)c2cc(N3CC(O)C3)c(F)cc2c1=O

- Log k' [1]: 0.115
Compound: CNC1CN(c2c(F)cc3c(=O)c(C(=O)O)cn(C4CC4)c3c2Cl)C1

- MIC (Staphylococcus aureus): 1 µg/mL (≈ 2.96 µM)
- MIC (Bacillus cereus): 1 µg/mL (≈ 2.96 µM)
- MIC (Proteus vulgaris): 1 µg/mL (≈ 2.96 µM)
- MIC (Pseudomonas aeruginosa): 2 µg/mL (≈ 5.93 µM)
- MIC (Enterococcus faecalis): 2 µg/mL (≈ 5.93 µM)
- MIC [2]: 1 µg/mL (≈ 2.96 µM)
- MIC (Escherichia coli): 0.25 µg/mL (≈ 0.741 µM)
- MIC (Klebsiella pneumoniae): 0.12 µg/mL (≈ 0.356 µM)
- MIC (Enterobacter cloacae): 0.12 µg/mL (≈ 0.356 µM)
- Log k' [1]: -0.1459
- MIC (Morganella morganii): 0.12 µg/mL (≈ 0.356 µM)
- MIC (Bacillus subtilis): 0.25 µg/mL (≈ 0.741 µM)
Compound: C[C@H]1[C@H](N)CN1c1cc2c(cc1F)c(=O)c(C(=O)O)cn2CCF

- Log k' [1]: 0.2148
Compound: CC1(O)CN(c2cc3c(cc2F)c(=O)c(C(=O)O)cn3C2CC2)C1

- Log k' [1]: -0.196
Compound: NCC1CN(c2c(F)cc3c(=O)c(C(=O)O)cn(C4CC4)c3c2F)C1

- Log k' [1]: -0.1549
Compound: NCC1CN(c2cc3c(cc2F)c(=O)c(C(=O)O)cn3C2CC2)C1

- Log k' [1]: -0.0773
Compound: CNC1CN(c2nc3c(cc2F)c(=O)c(C(=O)O)cn3C2CC2)C1

- MIC (Staphylococcus aureus): 0.12 µg/mL (≈ 0.33 µM)
- MIC (Bacillus cereus): 0.12 µg/mL (≈ 0.33 µM)
- MIC (Proteus vulgaris): 0.25 µg/mL (≈ 0.688 µM)
- MIC (Pseudomonas aeruginosa): 2 µg/mL (≈ 5.5 µM)
- MIC (Enterococcus faecalis): 0.5 µg/mL (≈ 1.38 µM)
- MIC [2]: 0.12 µg/mL (≈ 0.33 µM)
- MIC (Escherichia coli): 0.12 µg/mL (≈ 0.33 µM)
- MIC (Klebsiella pneumoniae): 0.03 µg/mL (≈ 0.0826 µM)
- MIC (Enterobacter cloacae): 0.06 µg/mL (≈ 0.165 µM)
- Log k' [1]: 0.1903
- MIC (Morganella morganii): 0.12 µg/mL (≈ 0.33 µM)
- MIC (Bacillus subtilis): 0.015 µg/mL (≈ 0.0413 µM)
Compound: CC1(C)[C@@H](N)CN1c1c(F)cc2c(=O)c(C(=O)O)cn(C3CC3)c2c1F

- Log k' [1]: -0.0223
Compound: CC1(N)CN(c2cc3c(cc2F)c(=O)c(C(=O)O)cn3-c2ccc(F)cc2)C1
